Where “and” joins values, the source holds several entries; their conditions need not be identical. Equal entries are not always repeated. Entries after “also recorded” stand apart in the source; their conditions may differ. Where two headings read alike, the source gives them in different places. Marks after values point to notes of the source that are not given here.
Experiments:
[1] = tested on: LANCL2; details: cited from earlier work
[2] = tested on: adult Sprague Dawley male rats; assay: Single dose study; format: in vivo, rat
Method in brief: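 Rats were fasted 12 h, then given one oral gavage of vehicle or 500 mg/kg as a 100 mg/mL suspension; n=10. The functional observational battery was scored at baseline (day −3 or −4), 4 h, and days 1, 7 and 14. Quantal and categorical endpoints were compared by Fisher's exact test. Continuous endpoints (body weight, grip strength and others) were analysed by mixed model with rat as random effect, giving least-squares means per time point.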

[3] = tested on: adult Sprague Dawley male rats; assay: Single dose study; format: in vivo, rat; details: for tBILI, mean plasma: control 0.10; for ALT, mean plasma: control 39; for AST, mean plasma: control 69; for ALP, mean plasma: control 300
Method in brief: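 After a 12 h fast, rats received vehicle or one 500 mg/kg oral gavage. Separate satellite rats (3 treated, 4 control per time point) were euthanized with intraperitoneal pentobarbital 200 mg/kg at 2, 4, 8 and 14 days. Blood was run through a haematology and chemistry panel including ALT, AST, bilirubin, glucose, BUN, creatinine, electrolytes, cholesterol and proteins; group means are reported.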

[4] = tested on: adult Sprague Dawley male rats; assay: Single dose study; format: in vivo, rat; details: single oral 500 mg/kg; 2, 4, 8 or 14 days post-dosing
Method in brief: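 Satellite rats given vehicle or a single 500 mg/kg oral dose were euthanized (pentobarbital 200 mg/kg ip) at 2, 4, 8 and 14 days. Brain, kidney, liver, adrenal, testes, stomach, intestines, duodenum, pancreas, heart, lungs, spleen, thymus and rib were sectioned at 5 μm and H&E stained, n=3. A board-certified veterinary pathologist examined them unblinded by light microscopy.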

[5] = Pharmacokinetic experiment, single 80 mg/kg oral dose, plasma LC-MS/MS; format: in vivo, rat; details: for Geometric mean of plasma concentration (95% lower and upper confidence limits) / Plasma concentration, Median (minimum; maximum): n=3
Method in brief: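 Adult male Sprague-Dawley rats with indwelling jugular catheters, caged singly and acclimated 5 days, were fasted 12 h and given 80 mg/kg by oral gavage. Catheter blood was drawn at 0.5–48 hr, at least 3 rats per time point. EDTA plasma was acetonitrile-extracted with reserpine internal standard and assayed by LC-MS/MS (C18, duplicates; LLOQ 0.2 ng/ml). Median concentrations gave kel, Vd, Cl and T½. Cmax and Tmax were read from the curve, and ka from a one-compartment fit.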

[6] = Blood concentrations after single high dose; format: in vivo, rat
[7] = tested on: adult Sprague Dawley male rats; assay: Repeated dose study; format: in vivo, rat; details: for O_REAR (rears during observation period), least squares means (95% confidence interval): 80 mg/kg/day
Method in brief: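 Male Sprague-Dawley rats (200–250 g) were housed 2 per cage on a reverse light cycle and fasted 12 h before dosing. They received vehicle or 80 mg/kg (20 mg/mL suspension) by oral gavage daily for 14 days, then 7 drug-free days; n=10, 8 at day 21. FOB ran at baseline (day −3/−4) and days 3, 7, 14 and 21. It covered quantal/categorical endpoints (Mantel-Haenszel chi-square, 2 blocks) and continuous endpoints (weight, temperature, rotarod, grip, foot splay) as mixed-model least-squares means.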

[8] = tested on: adult Sprague Dawley male rats; assay: Repeated dose study; format: in vivo, rat; details: 80 mg/kg/day for 14 days; days 4, 8, 14, 21
[9] = tested on: adult Sprague Dawley male rats; assay: Repeated dose study; format: in vivo, rat; details: 80 mg/kg/day over 14 days
[10] = Solubility for intravenous administration; format: physicochemical; details: at concentrations required for IV administration of the test dose
[11] = tested on: mouse models of colitis; details: cited from earlier work
[12] = Day 2 after single oral 500 mg/kg
[13] = Day 4 after single oral 500 mg/kg
[14] = Day 8 after single oral 500 mg/kg
[15] = Day 14 after single oral 500 mg/kg

For CC1=CC(=O)CC(C)(C)[C@@]1(O)/C=C/C(C)=C\C(=O)O [Abscisic acid], the LANCL2 binding ([1]; leads to elevation of intracellular cAMP, activation of PKA) is given as “binds to LANCL2”.
In the case of O=C(c1cccc(-c2nc3ccccc3[nH]2)n1)N1CCN(C(=O)c2cccc(-c3nc4ccccc4[nH]3)n2)CC1 [BT-11, piperazine-1,4-diylbis((6-(1H-benzo[d]imidazo-2-y)pyridin-2-yl)methanone)], the “weight difference vs control” value ([2]; 14 days after single 500 mg/kg bolus dose) is reported as under 4%, the “hind grip strength, least squares mean” value ([2]; day 1 after single oral 500 mg/kg, control 0.46, p=0.0272) is reported as 0.40 and the “weight, least squares mean” value ([2]; day 14 after single oral 500 mg/kg, control 264.46, p=0.0006) is reported as 254.71. For the same molecule, the “FOB quantal endpoints, treated vs control” value ([2]; single oral 500 mg/kg) was “no differences”, the “behavioral evidence of detrimental effects” value ([2]; single oral 500 mg/kg, 2 weeks observation) was “No obvious behavioral evidence of detrimental effects” and the “FOB categorical endpoints, treated vs control” value ([2]; single oral 500 mg/kg, time points beyond baseline) was “did not differ”. The tolerability ([2]; single oral bolus of 500 mg/kg) was “well-tolerated”, the “tBILI, mean plasma” value [3, 12] was 0.20^a mg/dL and the “ALT, mean plasma” value [3, 12] was 126^a IU/L. The “AST, mean plasma” value [3, 12] was 269^a IU/L, the “ALP, mean plasma” value [3, 12] was 376^a IU/L and the “tBILI, mean plasma” value [3, 13] was 0.23^a mg/dL. The “ALT, mean plasma” value [3, 13] was 52^a IU/L, the “AST, mean plasma” value [3, 13] was 106^a IU/L and the “ALP, mean plasma” value [3, 13] was 294^a IU/L. The “tBILI, mean plasma” value [3, 14] was 0.13 ^a mg/dL, the “ALT, mean plasma” value [3, 14] was 53^a IU/L and the “AST, mean plasma” value [3, 14] was 80^a IU/L. The “ALP, mean plasma” value [3, 14] was 288 ^a IU/L, the “tBILI, mean plasma” value [3, 15] was 0.10^a mg/dL and the “ALT, mean plasma” value [3, 15] was 41^a IU/L. The “AST, mean plasma” value [3, 15] was 67^a IU/L, the “ALP, mean plasma” value [3, 15] was 265^a IU/L and the “histopathologic comparison, vehicle control vs BT-11-exposed” value [4] was “No significant differences”. For the same molecule, the “time to steady state (97% level) after repeated dosing” value ([5]; 5 × T ½, assuming single-compartment, dose-independent pharmacokinetics) was “approximately 15 hr”, the “Geometric mean of plasma concentration (95% lower and upper confidence limits)” value ([5]; 0.5 hr after 80 mg/kg oral) was 14.60 (2.94; 72.53) ng/ml and the “Plasma concentration, Median (minimum; maximum)” value (from here on “Plasma concentration, Median”) ([5]; 0.5 hr after 80 mg/kg oral) was 12.18 (8.55; 29.89) ng/ml. The “Geometric mean of plasma concentration (95% lower and upper confidence limits)” value ([5]; 1 hr after 80 mg/kg oral) was 23.99 (4.66; 123.40) ng/ml, the “Plasma concentration, Median” value ([5]; 1 hr after 80 mg/kg oral) was 20.95 (13.42; 49.11) ng/ml and the “Geometric mean of plasma concentration (95% lower and upper confidence limits)” value ([5]; 2 hr after 80 mg/kg oral) was 19.65 (4.28; 90.23) ng/ml. The “Plasma concentration, Median” value ([5]; 2 hr after 80 mg/kg oral) was 16.88 (11.65; 38.62) ng/ml, the “Geometric mean of plasma concentration (95% lower and upper confidence limits)” value ([5]; 4 hr after 80 mg/kg oral) was 8.24 (1.89; 35.94) ng/ml and the “Plasma concentration, Median” value ([5]; 4 hr after 80 mg/kg oral) was 11.07 (4.16; 12.14) ng/ml. For the same molecule, the “Geometric mean of plasma concentration (95% lower and upper confidence limits)” value ([5]; 8 hr after 80 mg/kg oral) was 5.24 (2.16; 12.73) ng/ml, the “Plasma concentration, Median” value ([5]; 8 hr after 80 mg/kg oral) was 4.33 (4.20; 7.91) ng/ml and the “Geometric mean of plasma concentration (95% lower and upper confidence limits)” value ([5]; 12 hr after 80 mg/kg oral) was 1.84 (1.39; 2.45) ng/ml. For the same molecule, the “Plasma concentration, Median” value ([5]; 12 hr after 80 mg/kg oral) was 1.83 (1.65; 2.07) ng/ml, the “Geometric mean of plasma concentration (95% lower and upper confidence limits)” value ([5]; 16 hr after 80 mg/kg oral) was 2.31 (0.12; 44.19) ng/ml and the “Plasma concentration, Median” value ([5]; 16 hr after 80 mg/kg oral) was 1.40 (0.99; 8.98) ng/ml. For the same molecule, the “Geometric mean of plasma concentration (95% lower and upper confidence limits)” value ([5]; 20 hr after 80 mg/kg oral) was 1.06 (0.29; 3.90) ng/ml, the “Plasma concentration, Median” value ([5]; 20 hr after 80 mg/kg oral) was 1.39 (0.58; 1.49) ng/ml and the “Geometric mean of plasma concentration (95% lower and upper confidence limits)” value ([5]; 24 hr after 80 mg/kg oral) was 0.95 (0.04; 21.25) ng/ml. For the same molecule, the “Plasma concentration, Median” value ([5]; 24 hr after 80 mg/kg oral) was 1.01 (0.26; 3.22) ng/ml, the “Geometric mean of plasma concentration (95% lower and upper confidence limits)” value ([5]; 48 hr after 80 mg/kg oral) was 1.57 (0.47; 5.31) ng/ml and the “Plasma concentration, Median” value ([5]; 48 hr after 80 mg/kg oral) was 1.90 (0.90; 2.27) ng/ml. For the same molecule, the “Cmax (maximal concentration)” value ([5]; single 80 mg/kg oral, estimated from graph of median plasma concentrations) was 21 ng/mL, the “Half-life (T ½)” value ([5]; single 80 mg/kg oral, median values 0.5-8 hr, 80 mg/kg) was 3 h and the “blood concentration, individual samples” value ([6]; 2 hr after 500 mg/kg oral) was 32 ng/mL and 3.1 ng/mL and 13 ng/mL. For the same molecule, the “blood concentration, individual samples” value ([6]; 4 hr after 500 mg/kg oral) was 17 ng/mL and 15 ng/mL and 6.7 ng/mL, the “blood concentration, individual samples” value ([6]; 22 hr after 500 mg/kg oral) was 3.0 ng/mL and 9.6 ng/mL and 3.3 ng/mL and the “FOB quantal endpoints, treated vs control” value ([7]; 80 mg/kg/day oral for 14 days) was “No quantal differences”. The “behavioral evidence of detrimental effects” value ([7]; 80 mg/kg/day oral, 2 weeks of treatment and 1 week post-dosing) was “No behavioral evidence of detrimental effects”, the “weight and hind grip, treated vs control” value ([7]; 14 daily oral doses of 80 mg/kg, to day 21) was “no significant differences” and the “O_REAR (rears during observation period), least squares means (95% confidence interval)” value (shortened to “O_REAR … (95% confidence interval)”) ([7]; Study day 3, control 29.17, P=0.4916) was 27.23 (13.90-40.57). The “O_REAR … (95% confidence interval)” value ([7]; Study day 7, control 27.97, P=0.1985) was 24.33 (11.00-37.67), the “O_REAR … (95% confidence interval)” value ([7]; Study day 14, control 30.27, P=0.0273) was 23.93 (10.60-37.27) and the tolerability ([7]; oral, 14 days at 80 mg/kg (cumulative dose 1,120 mg/kg)) was “well-tolerated”. The “clinical pathological examination of blood samples, control vs test” value [8] was “did not reveal any clinical or statistical differences”, the “histopathologic evidence of toxic injury” value [9] was “no histopathologic evidence of toxic injury” and the solubility [10] was “too insoluble to administer by the intravenous route; also recorded: relatively insoluble; also recorded: insufficiently soluble to be given IV”. For the same molecule, the “inflammatory F4/80+ CD11b+ macrophages and effector Th1 cells in the gut mucosa” value ([11]; 3 mouse models of colitis) was “decreased numbers”, the “lowest dose with therapeutic efficacy” value ([11]; 3 validated mouse models of colitis) was 8 mg/kg/day and the “Th1 cells and Th17 cells in the spleen and MLN” value ([11]; mouse colitis) was “decreased the levels”. The “colonic expression of IL-10 and LANCL2” value ([11]; oral, dose-dependent) was “up-regulated”, the “colonic expression of TNFα” value ([11]; oral, dose-dependent) was “down-regulated” and the “reduction in gut inflammation” value ([11]; oral, mice, 3 mouse models of colitis/IBD) was 90%. For the same molecule, the “lowest (minimal) efficacious dose” value ([11]; oral, mice) was 8 mg/kg, the “reduction of colonic lesions” value ([11]; oral, mice, doses 80 mg/kg and as low as 8 mg/kg) was 4 X and the LANCL2 binding [1] was “binds LANCL2”.
In the case of O=C(Nc1cccc(-c2nc3ccccc3[nH]2)c1)c1ccc(C(=O)Nc2cccc(-c3nc4ccccc4[nH]3)c2)cc1 [CID247228, N^1,N^4-bis(3-(1H-benzo[d]imidazo-2-yl)phenyl)terephthalamide, reference compound], the “anti-inflammatory activity in mice with colitis” value ([11]; oral) is listed as “potent oral anti-inflammatory therapeutic” and the LANCL2 binding [1] is listed as “ligand of LANCL2”.

From publication PMC5033715 (International journal of toxicology, 2016)
